Experimental data as given in PMC8604242 (Clinical and Translational Science, 2021).
“Also recorded” adds a separate entry of the source. Like-named read-outs stand apart in the source and are kept apart here.

Tests used:
[1] = tested on: BTK; conditions: cited from earlier work
[2] = tested on: patients with relapsing MS; conditions: cited from earlier work
[3] = format: in vivo, human; conditions: for AUC0-t of total radioactivity, GM (GM CV, %) / AUC0–24h of total radioactivity, GM (GM CV, %) / Cmax of total radioactivity, GM (GM CV, %) / Tmax of total radioactivity, median (min, max): single 75-mg oral dose
Outline: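 After a single oral 75‑mg ¹⁴C dose in six healthy men, total radioactivity was measured by duplicate LSC. Plasma was spiked directly with cocktail; whole blood was solubilized and decolorized first. Plasma LLOQ was 9.91 ng eq/ml (30 dpm/ml), with sampling from 0.25 h postdose. Noncompartmental parameters used actual sampling times, with descriptive statistics.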

[4] = Metabolite profiling and identification in plasma, urine and feces; format: in vivo, human
Outline: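 UPLC‑HR‑MS (QTof) with the eluent fractionated every 7 s, off‑line microplate scintillation counting, and reconstructed radiochromatograms. Urine and feces were pooled per participant covering ≥90% of excreted radioactivity, excluding low‑radioactivity intervals. Plasma (1–24 h) was exhaustively extracted with ethanol/acetonitrile, evaporated under nitrogen at 37°C, and redissolved in ACN/MeOH/water 1+1+8. Nonextractable radioactivity was the precipitate counted by LSC, as % of total. AUCs were noncompartmental.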

[5] = Plasma PK of evobrutinib by validated LC-MS/MS; format: in vivo, human
Outline: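 Unlabeled drug was measured in K2EDTA plasma (100 µL) by validated LC‑MS/MS with an isotopically labeled internal standard. LLOQ was 0.600 ng/ml, linear to 600 ng/ml with 1/x2‑weighted regression. Participants were six healthy men given a single oral 75‑mg solution dose. Noncompartmental Cmax, Tmax, AUC, t1/2, Vz/F and CL/F used actual sampling times. Parent AUC was related to plasma total‑radioactivity AUC.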

[6] = cited from earlier work
[7] = tested on: human hepatocytes; conditions: cited from earlier work
[8] = Mass balance: excretion of total radioactivity in urine and feces; format: in vivo, human
Outline: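 Six healthy men received one oral 75‑mg solution (30 ml, ~3.6 MBq/~100 μCi ¹⁴C label), followed by two 50‑ml bottle rinses. Urine got scintillation cocktail directly. Feces were homogenized with equal weight of water, dried, and combusted with CO2 trapped in absorber. LSC was done in duplicate. Excretion was expressed against the administered radioactive dose over nominal collection intervals, with descriptive statistics.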

[9] = Safety; format: in vivo, human; conditions: single dose of ^14C-evobrutinib
[10] = tested on: rat hepatocytes; conditions: cited from earlier work
[11] = single 75-mg oral dose of ^14C-evobrutinib, six healthy men, within 168 h

## C=CC(=O)N1CCC(CNc2ncnc(N)c2-c2ccc(Oc3ccccc3)cc2)CC1 [evobrutinib]
[1]; 25 mg, multiple daily dosing, healthy participants
  BTK occupancy after multiple daily dosing: Full BTK occupancy
[1]; doses of greater than or equal to 100 mg
  BTK occupancy at 96 h: greater than 50%
[1]; reached within ~ 4 h after single doses of greater than or equal to 200 mg
  Maximum BTK occupancy: > 90%
[2]; 75 mg q.d. and b.i.d., over 24 weeks
  Total number of gadolinium-enhancing lesions on T1-weighted MRI versus placebo: significantly reduced
[2]
  Severity of the majority of TEAEs: mild or moderate
[3]; at 72 and 96 h postdose
  Mean blood to plasma ratio of total radioactivity: 1.6
[3]; at 0.25 h postdose
  Mean blood to plasma ratio of total radioactivity: 0.6
[3]; plasma, postdose
  Time of individual maximum total radioactivity concentration in plasma, range: 0.25 to 1 h
[3]; plasma
  AUC0-t of total radioactivity, GM (GM CV, %): 3915 (32.7) ng (eq) h/ml
  AUC0–24h of total radioactivity, GM (GM CV, %): 2805 (14.8) ng (eq) h/ml
  Cmax of total radioactivity, GM (GM CV, %): 1047 (22.8) ng eq/ml
  Tmax of total radioactivity, median (min, max): 0.5 h
[3]; plasma, listed as 14C‐radiolabeled evobrutinib
  Tmax of total radioactivity, median (min, max): 0.50 (0.25, 1.00) h
[3]; whole blood
  AUC0-t of total radioactivity, GM (GM CV, %): 4944 (13.6) ng (eq) h/ml
  AUC0–24h of total radioactivity, GM (GM CV, %): 2001 (9.9) ng (eq) h/ml
  Cmax of total radioactivity, GM (GM CV, %): 623 (25.5) ng eq/ml
  Tmax of total radioactivity, median (min, max): 0.5 h
[3]; whole blood, listed as 14C‐radiolabeled evobrutinib
  Tmax of total radioactivity, median (min, max): 0.50 (0.25, 1.00) h
[4]; feces
  Number of metabolites detected and elucidated in feces: 30
[4]; in vivo
  Number of phase I metabolites fully or partially elucidated: 40
  Number of phase II metabolites fully or partially elucidated: 18
  Total number of metabolites identified in urine, feces, and plasma: 58
[4]; plasma
  Number of metabolites detected and elucidated in plasma: 24
[4]; plasma, after exhaustive extraction
  Geometric mean AUC0–24 of nonextractable radioactivity: 1085 h٠ng eq/ml
[4]; pooled feces
  Unchanged evobrutinib in feces: not detected
[4]; pooled urine
  Unchanged evobrutinib in urine metabolite profiles: not detected
[4]; urine
  Number of metabolites detected and elucidated in urine: 41
[5]; human, plasma, po, 75 mg
  Cmax: 321 ng/mL
  Half-life: 79.8 min
  Vd/F: 381 L
[5]; plasma, postdose
  Time of individual maximum evobrutinib plasma concentration, range: 0.25 to 0.50 h
[5]; plasma, single 75-mg oral dose
  AUC0-t of evobrutinib, GM (GM CV, %): 375 (19.4) ng (eq) h/ml
  AUC0–24h of evobrutinib, GM (GM CV, %): 378 (19.4) ng (eq) h/ml
  CL/F, GM (GM CV, %): 199 (19.4) L/h
  Tmax of evobrutinib, median (min, max): 0.5 h
[5]; plasma, single 75-mg oral dose, listed as Evobrutinib
  Tmax of evobrutinib, median (min, max): 0.50 (0.25, 0.55) h
[5]; single dose
  Parent drug share of total radioactivity plasma exposure (AUC): 10–13%
[6]; 25–200 mg doses
  Half-life: 1.8 to 2.6 h
[6]; after multiple-dosing, 13 participants
  Participants with treatment-emergent adverse events: 48.1%
[6]; after single-dosing, nine participants
  Participants with treatment-emergent adverse events: 25%
[6]
  Severity of most TEAEs: mild
[6]; healthy participants
  Half-life: ~ 2 h
  Time to reach maximum plasma concentration (Tmax): ~ 0.5 h
[6]; single 25-500 mg, 25-200 mg q.d. for 14 days
  Dose-proportionality, accumulation and time-dependency of PK: dose‐proportional, with no accumulation or time‐dependency with repeat dosing
[7]; rat and human hepatocytes
  Number of different metabolites formed: 23
[8]; single 75-mg oral dose
  Unchanged evobrutinib in excreta (urine or feces): No unchanged evobrutinib was detected; also recorded: No unchanged evobrutinib was recovered
[8]; [11]
  Total radioactivity excreted in feces, arithmetic mean percentage of dose: 71.0%
  Total radioactivity excreted in urine, arithmetic mean percentage of dose: 20.6%
[8]; single 75-mg oral dose, 0-96 h
  Radioactive dose excreted in feces within 96 h, range: 66.4–73.5%
[8]; single 75-mg oral dose, urine plus feces, first 72 h
  Total radioactivity excreted within 72 h after administration (mean): 85.3%
[8]; single 75-mg oral dose, urine plus feces, within 96 h
  Mean total radioactivity recovery within 96 h: 89.7%
[8]; single 75-mg oral dose, urine plus feces, within 168 h
  Mean total radioactivity recovery: 91.6%
[9]
  Nausea, headache, epistaxis, and nasopharyngitis, number of participants each: 1 participant each
  Oropharyngeal pain, number of participants: 2 participants
  Serious AEs, deaths, or withdrawals: no serious AEs, deaths, or withdrawals
  Severity and relatedness of AEs: mild and not considered study treatment related
[9]; four of six participants
  Participants who experienced an adverse event: 67%

## Nc1ncnc(NCC2CCN(C(=O)C(O)CO)CC2)c1-c1ccc(Oc2ccccc2)cc1 (centres unmarked) [evobrutinib‐diol]
[7]
  Rank among metabolites in human hepatocytes: main metabolite

## hydroxyl‐evobrutinib
[10]
  Rank among metabolites in rat hepatocytes: most abundant metabolite
